{"source": "paper PMC5474308", "about": "(Biochimica et biophysica acta, 2015)", "key": {"[1]": {"tested_on": "PAK2 (pT402) in pancreatic acini", "experiment": "PAK2 T402 phosphorylation after stimulation by secretagogues and growth factors", "format": "cell-based, rat", "details": "for effect on phosphorylation of (T402) PAK2: VIP 10 nM, secretin 10 nM, endothelin 1 10 nM, 1 min; for PAK2 activation (abstract, words): rat pancreatic acini; for T402 PAK2 phosphorylation by growth factors, % of control: EGF 10 nM 5 min, bFGF 100 ng/ml 5 min, PDGF 100 ng/ml 10 min (p<0.05), insulin 1 μM 10 min (p=0.08), 5 independent experiments; for effect of growth factors on PAK2 threonine 402 phosphorylation: IGF-1 100 nM 10 min, HGF 1 nM 10 min, insulin 1 μM 10 min"}, "[2]": {"tested_on": "PAK2 (pT402) in pancreatic acini", "format": "cell-based, rat"}, "[3]": {"tested_on": "PAK2 (pT402) in pancreatic acini", "experiment": "Dose-response effect of CCK and CCK-JMV on T402 PAK2 phosphorylation", "format": "cell-based, rat", "details": "3 min", "summary_of_the_method": "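Rat pancreatic acini were dispersed by collagenase and pre-incubated 2 h at 37 °C in HEPES-buffered (pH 7.45) standard incubation solution. They were then exposed for 3 min to graded concentrations of CCK or the test peptide, and lysed. Read-out was pT402 PAK2 western blot with total PAK2 as loading control, by chemiluminescence densitometry. Values are % of 100 nM CCK response; n=5; EC50 by curve fitting.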"}, "[4]": {"tested_on": "PAK2 (pT402) in pancreatic acini", "experiment": "Time course of CCK and EGF stimulation of PAK2 T402 phosphorylation", "format": "cell-based, rat", "details": "for T402 PAK2 phosphorylation at 1 minute: 1 min; for T402 PAK2 phosphorylation at 1 minute / duration of increase in phospho-T402 PAK2 / time of maximum T402 PAK2 phosphorylation: CCK 100 nM or EGF 10 nM"}, "[5]": {"tested_on": "rat pancreatic acinar cells (amylase release)", "experiment": "Effect of PAK2 inhibition on amylase release", "format": "cell-based", "details": "for Amylase secretion (% total), no inhibitor / Amylase secretion (% total), inhibitor with CCK 0.01 nM / Amylase secretion (% total), inhibitor with CCK 0.1 nM / Amylase secretion (% total), inhibitor with bombesin / Amylase secretion (% total), inhibitor without secretagogue: 30 min; for Amylase secretion (% total), no inhibitor: 5–10 experiments, untreated 3.8 ± 0.3, p<0.05 vs control; for Amylase secretion (% total), inhibitor with CCK 0.01 nM: 40 μM inhibitor/analogue + CCK 0.01 nM, CCK alone 11.9 ± 2.2; for Amylase secretion (% total), inhibitor with CCK 0.1 nM: 40 μM inhibitor/analogue + CCK 0.1 nM, CCK alone 15.7 ± 0.4; for Amylase secretion (% total), inhibitor with bombesin: 40 μM inhibitor/analogue + bombesin 10 nM, bombesin alone 15.2 ± 0.8; for Amylase secretion (% total), inhibitor without secretagogue: 40 μM inhibitor/analogue, no secretagogue", "summary_of_the_method": "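Secretagogues were CCK (0.01 or 0.1 nM) or bombesin (10 nM). Amylase released over a 30 min incubation was measured with Phadebas reagent and expressed as % of total cellular amylase. Means of 5–10 experiments.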"}, "[6]": {"tested_on": "PAK2 (pT402) in pancreatic acini", "experiment": "Effect of post-receptor stimulants on T402 PAK2 phosphorylation", "format": "cell-based, rat", "details": "1 μM each, 5 min"}, "[7]": {"tested_on": "PAK2 (pT402) in pancreatic acini", "format": "cell-based, rat", "details": "for PAK2 inhibition: IPA-3 40 μM, 15 min"}, "[8]": {"tested_on": "ERK1/2 (p42/44) in pancreatic acini", "experiment": "Effect of PAK2 inhibition on ERK1/2", "format": "cell-based, rat"}, "[9]": {"tested_on": "CCK1 / CCK2 receptors in pancreatic acini (pT402 PAK2)", "format": "cell-based, rat", "details": "gastrin (CCKB agonist) 10 nM, A71378 (CCKA receptor agonist) 30 nM, 1 min"}}, "note": "Read-outs that look alike come from different tables or passages of the source. Ends that are not written are not given here.", "data": [{"compound": "Endothelin-1: interacts with ET-1 and ET-3 receptors in the pancreatic acinar cell (CSCSSLMDKECVYFCHLDIIW; ends and bridges not checked; cysteine pairing not given here; UniProt P05305 53-73, looked up)", "values": [{"measurement": "effect on phosphorylation of (T402) PAK2", "setting": "[1]", "value": "did not produce any effect upon T402 PAK2 phosphorylation"}]}, {"compound": "CN(C)CCCn1cc(C2=C(c3c[nH]c4ccccc34)C(=O)NC2=O)c2ccccc21", "note": "[GFX]", "values": [{"measurement": "TPA-induced pT402 PAK2 phosphorylation after pretreatment", "setting": "[2]; pretreatment GF109203X 5 μM 1 h, then TPA 1 μM 5 min, TPA alone 319±45", "value": "100±26 % of control"}]}, {"compound": "COOH-terminal octapeptide of cholecystokinin [CCK]", "values": [{"measurement": "PAK2 activation (abstract, words)", "setting": "[1]", "value": "activated"}, {"measurement": "maximal stimulation of T402 PAK2 phosphorylation", "setting": "[3]; 100 nM CCK", "value": "452±70 % of control"}, {"measurement": "concentration at which increase in T402 PAK2 phosphorylation is detectable", "setting": "[3]", "value": 10, "unit": "pM"}, {"measurement": "concentration of maximal stimulation of T402 PAK2 phosphorylation", "setting": "[3]", "value": 100, "unit": "nM"}, {"measurement": "T402 PAK2 phosphorylation at 1 minute", "setting": "[4]; mean ± S.E. of 5 experiments", "value": "275±17 % of control"}, {"measurement": "T402 PAK2 phosphorylation at 3 min", "setting": "[4]; 3 min, CCK 100 nM, mean ± S.E. of 5 experiments, p<0.05", "value": "298±26 % of control"}, {"measurement": "duration of increase in phospho-T402 PAK2", "setting": "[4]", "value": "over 15 min"}, {"measurement": "time of maximum T402 PAK2 phosphorylation", "setting": "[4]", "value": 3, "unit": "min"}, {"measurement": "subsequent partial decrease of PAK2 activation after rapid increase", "setting": "[4]; CCK 100 nM, sustained over time", "value": 40, "unit": "%"}, {"measurement": "PKC-independent activation of PAK2 that was also PLC-independent", "setting": "[2]; CCK1 receptor stimulation", "value": 40, "unit": "%"}, {"measurement": "increase in amylase release", "setting": "[5]; 0.01 nM CCK", "value": "313±57", "unit": "%"}, {"measurement": "increase in amylase release", "setting": "[5]; 0.1 nM CCK", "value": "413±11", "unit": "%"}, {"measurement": "Amylase secretion (% total), no inhibitor", "setting": "[5]; CCK 0.01 nM", "value": "11.9 ± 2.2", "unit": "% total"}, {"measurement": "Amylase secretion (% total), no inhibitor", "setting": "[5]; CCK 0.1 nM", "value": "15.7 ± 0.4", "unit": "% total"}]}, {"compound": "CCCCCCCCCCCCCC(=O)O[C@@H]1[C@@H](C)[C@@]2(O)[C@@H](C=C(CO)C[C@]3(O)C(=O)C(C)=C[C@@H]23)[C@@H]2C(C)(C)[C@]12OC(C)=O", "note": "[TPA, 12-O-tetradecanoylphorbol-13-acetate]", "values": [{"measurement": "PAK2 activation (abstract, words)", "setting": "[1]", "value": "activated"}]}, {"compound": "Insulin: pancreatic growth factor", "values": [{"measurement": "T402 PAK2 phosphorylation by growth factors, % of control", "setting": "[1]", "value": "210±44 of control"}, {"measurement": "effect of growth factors on PAK2 threonine 402 phosphorylation", "setting": "[1]", "value": "did not quite reach statistical significance"}]}, {"compound": "platelet-derived growth factor [PDGF]", "values": [{"measurement": "T402 PAK2 phosphorylation by growth factors, % of control", "setting": "[1]", "value": "240±44 of control"}, {"measurement": "PAK2 activation (abstract, words)", "setting": "[1]", "value": "activated"}]}, {"compound": "CNc1ccc2oc(C[C@H]3O[C@@]4(CC[C@H]3C)O[C@H]([C@H](C)C(=O)c3ccc[nH]3)[C@H](C)C[C@H]4C)nc2c1C(=O)O", "note": "[A23187]", "values": [{"measurement": "effect on PAK2 phosphorylation", "setting": "[6]", "value": "have no effect on PAK2"}]}, {"compound": "insulin-like growth factor 1 [IGF-1]", "values": [{"measurement": "effect of growth factors on PAK2 threonine 402 phosphorylation", "setting": "[1]", "value": "had no effect"}]}, {"compound": "C[N+](C)(C)CCOC(N)=O", "note": "[carbachol]", "values": [{"measurement": "PAK2 activation (abstract, words)", "setting": "[1]", "value": "activated"}]}, {"compound": "secretin: gastrointestinal hormone activating adenylate cyclase", "values": [{"measurement": "effect on phosphorylation of (T402) PAK2", "setting": "[1]", "value": "did not increase phosphorylation of (T402) PAK2"}]}, {"compound": "Epidermal growth factor [EGF]", "values": [{"measurement": "T402 PAK2 phosphorylation by growth factors, % of control", "setting": "[1]", "value": "195±28 of control"}, {"measurement": "PAK2 activation (abstract, words)", "setting": "[1]", "value": "activated"}, {"measurement": "T402 PAK2 phosphorylation at 1 minute", "setting": "[4]; mean ± S.E. of 5 experiments", "value": "300±30 % of control"}, {"measurement": "duration of increase in phospho-T402 PAK2", "setting": "[4]", "value": "≤ 3", "unit": "min"}, {"measurement": "time of maximum T402 PAK2 phosphorylation", "setting": "[4]", "value": 1, "unit": "min"}]}, {"compound": "bombesin: pancreatic secretagogue that activates phospholipase C", "values": [{"measurement": "PAK2 activation (abstract, words)", "setting": "[1]", "value": "activated"}, {"measurement": "Amylase secretion (% total), no inhibitor", "setting": "[5]; bombesin 10 nM", "value": "15.2 ± 0.8", "unit": "% total"}]}, {"compound": "basic fibroblast growth factor [bFGF]", "values": [{"measurement": "T402 PAK2 phosphorylation by growth factors, % of control", "setting": "[1]", "value": "228±37 of control"}, {"measurement": "PAK2 activation (abstract, words)", "setting": "[1]", "value": "activated"}]}, {"compound": "Oc1ccc2ccccc2c1SSc1c(O)ccc2ccccc12", "note": "[IPA-3, 1,1′-Dithiodi-2-naphthtol]", "values": [{"measurement": "PAK2 inhibition", "setting": "[7]", "value": 70, "unit": "%"}, {"measurement": "PAK2 inhibition", "setting": "[7]; listed as IPA3", "value": "approximately 70%"}, {"measurement": "basal pT402 PAK2 phosphorylation with inhibitor", "setting": "[7]; PP2 10 μM 1 h or IPA-3 40 μM 15 min, no stimulant", "value": "32±6 % of control"}, {"measurement": "effect on CCK-activation of PAK2 (abstract, words)", "setting": "[7]; rat pancreatic acini", "value": "partially inhibited"}, {"measurement": "CCK induced phosphorylation of p42/44 with inhibitor", "setting": "[8]; IPA-3 40 μM, then CCK 0.3 nM, p<0.05", "value": "64±4 % of CCK 0.3 nM alone"}, {"measurement": "effect on CCK-induced ERK1/2 activation (abstract, words)", "setting": "[8]; rat pancreatic acini", "value": "reduced"}, {"measurement": "reduction of bombesin-induced increase in amylase release", "setting": "[5]; 40 μM IPA3, bombesin 10 nM", "value": "55 % of the maximal bombesin-induced stimulation"}, {"measurement": "reduction of CCK-induced increase in amylase release", "setting": "[5]; 40 μM IPA3, both concentrations of CCK (0.01, 0.1 nM)", "value": "63 % of maximal CCK stimulation"}, {"measurement": "Amylase secretion (% total), inhibitor with CCK 0.01 nM", "setting": "[5]", "value": "7.5 ± 1.3ˆ % total"}, {"measurement": "Amylase secretion (% total), inhibitor with CCK 0.1 nM", "setting": "[5]", "value": "9.6 ± 0.6ˆ % total"}, {"measurement": "Amylase secretion (% total), inhibitor with bombesin", "setting": "[5]", "value": "10.3± 0.9ˆ % total"}, {"measurement": "Amylase secretion (% total), inhibitor without secretagogue", "setting": "[5]", "value": "5.2 ± 0.5", "unit": "% total"}, {"measurement": "effect on amylase release induced by CCK or bombesin (abstract, words)", "setting": "[5]; rat pancreatic acini", "value": "reduced"}]}, {"compound": "vasoactive intestinal peptide (HSDAVFTDNYTRLRKQMAVKKYLNSILN; ends and bridges not checked; UniProt P01282 125-152, looked up) [VIP]", "values": [{"measurement": "effect on phosphorylation of (T402) PAK2", "setting": "[1]", "value": "did not increase phosphorylation of (T402) PAK2"}]}, {"compound": "hepatocyte growth factor [HGF]", "values": [{"measurement": "effect of growth factors on PAK2 threonine 402 phosphorylation", "setting": "[1]", "value": "had no effect"}]}, {"compound": "Oc1ccc2cc(SSc3ccc4cc(O)ccc4c3)ccc2c1", "note": "[Pir 3,5, 6,6′-Dithiodi-2-naphthtol]", "values": [{"measurement": "Amylase secretion (% total), inhibitor with CCK 0.01 nM", "setting": "[5]", "value": "12.6 ± 0.8", "unit": "% total"}, {"measurement": "Amylase secretion (% total), inhibitor with CCK 0.1 nM", "setting": "[5]", "value": "14.7± 1.0", "unit": "% total"}, {"measurement": "Amylase secretion (% total), inhibitor with bombesin", "setting": "[5]", "value": "14.4 ± 1.2", "unit": "% total"}, {"measurement": "Amylase secretion (% total), inhibitor without secretagogue", "setting": "[5]", "value": "4.3 ± 0.9", "unit": "% total"}, {"measurement": "effect on stimulated enzyme secretion", "setting": "[5]; Pir3,5 40 μM, CCK or bombesin", "value": "had no effect on stimulated enzyme secretion"}]}, {"compound": "gastrin", "values": [{"measurement": "effect of selective receptor agonist on pT402 PAK2 phosphorylation", "setting": "[9]", "value": "did not produce any increase in pT402 PAK2 phosphorylation"}]}]}
